We go through 1 compound from ChEMBL document CHEMBL4622923, “Discovery of 4-Phenylpiperidine-2-Carboxamide Analogues as Serotonin 5-HT2C Receptor-Positive Allosteric Modulators with Enhanced Drug-like Properties” (J Med Chem, 2020).

What is called inhibition is the relative decrease from the control value, in per cent. The Vdss is the apparent volume that relates the amount in the body to the concentration in plasma or blood. The low end stands for confinement near the circulation, the high end for extensive tissue distribution. As usually defined, the AUC is concentration integrated over time. A lower AUC goes with low exposure. One may read the Cmax as the maximum level reached in the sampled fluid or tissue. Broadly, the Ki is the dissociation constant of the complex between target and ligand, obtained from inhibition or displacement.

Data set [1] in a line: Ratio of drug level in brain to plasma in Sprague-Dawley rat at 10 mg/kg, iv after 1 hr. The data set is classed as ADME, organism-based. The procedure, abridged:
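Male Sprague-Dawley rats, n = 3/group, given 10 mg/kg iv in 10% DMSO:90% HP-β-CD. Brain and plasma collected at 0.25 and 1 h after dosing. Brain concentration (ng/g) divided by plasma concentration (ng/mL); mean ± SEM.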

For data set [2], the target named is Kappa-type opioid receptor (Homo sapiens) (UniProt P41145). As to the kind of experiment: Displacement of [3H]-U69593 from kappa opioid receptor (unknown origin) at 10 uM incubated for 90 mins under dark condition by scintillation counting analysis relative to control. On the technique in general: Loss of bound radioactivity is the signal in a displacement assay; it reports binding, not function.
Sequence of Kappa-type opioid receptor (Homo sapiens) (P41145 whole entry): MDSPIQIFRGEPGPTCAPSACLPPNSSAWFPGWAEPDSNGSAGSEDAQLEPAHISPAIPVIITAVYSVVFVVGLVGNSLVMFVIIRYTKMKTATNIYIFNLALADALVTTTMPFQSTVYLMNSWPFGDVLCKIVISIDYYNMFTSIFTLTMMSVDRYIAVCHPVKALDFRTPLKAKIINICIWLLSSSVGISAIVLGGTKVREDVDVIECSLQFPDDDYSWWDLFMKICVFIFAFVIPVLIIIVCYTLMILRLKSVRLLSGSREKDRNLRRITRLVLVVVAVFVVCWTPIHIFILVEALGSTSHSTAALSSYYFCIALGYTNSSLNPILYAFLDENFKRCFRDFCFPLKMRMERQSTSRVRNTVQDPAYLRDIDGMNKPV

The target of data set [3] is 5-hydroxytryptamine receptor 7 (Homo sapiens) (UniProt P34969). The data set is described as follows: Displacement of [3H]-LSD from human 5HT7A stably expressed in HEK cell membranes at 10 uM incubated for 90 mins under dark condition by scintillation counting analysis relative to control.
Sequence of 5-hydroxytryptamine receptor 7 (Homo sapiens) (P34969 whole entry): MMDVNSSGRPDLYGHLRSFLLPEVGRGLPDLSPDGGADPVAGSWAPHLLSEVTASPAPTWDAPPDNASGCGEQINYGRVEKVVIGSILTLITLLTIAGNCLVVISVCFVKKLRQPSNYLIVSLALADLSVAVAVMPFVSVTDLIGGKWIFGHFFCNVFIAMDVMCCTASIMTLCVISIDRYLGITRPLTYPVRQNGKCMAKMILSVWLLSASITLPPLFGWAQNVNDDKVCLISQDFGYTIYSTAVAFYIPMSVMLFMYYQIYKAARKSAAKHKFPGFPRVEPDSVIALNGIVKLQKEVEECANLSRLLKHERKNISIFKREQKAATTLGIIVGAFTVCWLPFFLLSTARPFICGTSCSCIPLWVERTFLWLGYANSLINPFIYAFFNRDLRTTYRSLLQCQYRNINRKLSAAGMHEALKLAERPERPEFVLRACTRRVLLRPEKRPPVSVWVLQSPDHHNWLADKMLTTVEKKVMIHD
The target of data set [4] is Beta-1 adrenergic receptor (Homo sapiens) (UniProt P08588). The data set is described as follows: Displacement of [125I]-pindolol from human beta1 adrenergic receptor expressed in CHO FLp-In cell membranes at 10 uM incubated for 90 mins under dark condition by scintillation counting analysis relative to control.
Sequence of Beta-1 adrenergic receptor (Homo sapiens) (P08588 whole entry, looked up): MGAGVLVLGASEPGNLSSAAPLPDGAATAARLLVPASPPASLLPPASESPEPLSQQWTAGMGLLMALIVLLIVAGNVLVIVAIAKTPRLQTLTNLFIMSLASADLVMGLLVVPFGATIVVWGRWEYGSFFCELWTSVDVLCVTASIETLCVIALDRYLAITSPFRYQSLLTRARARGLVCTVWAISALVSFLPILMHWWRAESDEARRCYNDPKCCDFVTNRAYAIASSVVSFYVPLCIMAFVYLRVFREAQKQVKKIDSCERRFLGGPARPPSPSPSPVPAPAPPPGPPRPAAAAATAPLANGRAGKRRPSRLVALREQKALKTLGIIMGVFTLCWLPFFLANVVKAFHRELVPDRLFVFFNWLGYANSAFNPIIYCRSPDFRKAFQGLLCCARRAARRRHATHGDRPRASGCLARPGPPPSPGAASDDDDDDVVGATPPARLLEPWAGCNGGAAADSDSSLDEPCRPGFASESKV
Data set [5] is described as follows: Volume of distribution at steady state in Sprague-Dawley rat at 10 mg/kg, iv. The data set is classed as ADME, organism-based. Conditions: in vivo. The method, boiled down: (§1)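 Male Sprague-Dawley rats, 200–250 g, n = 3/group, randomly assigned; dosed 10 mg/kg iv or 20 mg/kg po in 10% DMSO:90% HP-β-CD. Retro-orbital blood sampled predose and 0.08 (iv only), 0.25, 0.5, 1, 2, 4, 8, 24 h. Noncompartmental analysis; Cmax read directly from plasma concentration–time plot; mean ± SEM.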

Data set [6] in a line: AUC (0 to infinity) in Sprague-Dawley rat at 20 mg/kg, po. Conditions: in vivo. Set-up: dose 20 mg/kg, time infinity, route oral. It is filed as ADME, organism-based.
Data set [7] concerns the target 5-hydroxytryptamine receptor 1B (Homo sapiens) (UniProt P28222). As to the kind of experiment: Displacement of [3H]-GR125743 from human 5HT1B stably expressed in HEK cell membranes at 10 uM incubated for 90 mins under dark condition by scintillation counting analysis relative to control.
Data set [8] deals with Alpha-2C adrenergic receptor (Homo sapiens) (UniProt P18825). The data set is described as follows: Displacement of [3H]-rauwolscine from human adrenergic alpha2C receptor stably expressed in MDCK cell membranes at 10 uM incubated for 90 mins under dark condition by scintillation counting analysis relative to control.
Sequence of Alpha-2C adrenergic receptor (Homo sapiens) (P18825 whole entry): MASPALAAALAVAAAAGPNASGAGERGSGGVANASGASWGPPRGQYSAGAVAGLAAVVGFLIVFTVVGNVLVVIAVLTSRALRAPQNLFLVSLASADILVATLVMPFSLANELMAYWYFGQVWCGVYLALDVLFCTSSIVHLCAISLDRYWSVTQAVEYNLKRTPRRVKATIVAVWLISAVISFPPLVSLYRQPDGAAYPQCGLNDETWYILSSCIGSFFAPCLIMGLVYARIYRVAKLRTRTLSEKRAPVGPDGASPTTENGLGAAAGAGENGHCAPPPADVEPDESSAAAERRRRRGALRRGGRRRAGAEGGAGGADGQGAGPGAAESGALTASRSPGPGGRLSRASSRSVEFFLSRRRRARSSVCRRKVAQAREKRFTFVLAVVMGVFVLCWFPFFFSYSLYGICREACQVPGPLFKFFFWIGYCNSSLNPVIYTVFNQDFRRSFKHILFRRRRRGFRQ
In data set [9] the target is Sodium-dependent serotonin transporter (Homo sapiens) (UniProt P31645). The data set is described as follows: Displacement of [3H]-citalopram from human SERT stably expressed in HEK cell membranes at 10 uM incubated for 90 mins under dark condition by scintillation counting analysis relative to control.
Sequence of Sodium-dependent serotonin transporter (Homo sapiens) (P31645 whole entry, looked up): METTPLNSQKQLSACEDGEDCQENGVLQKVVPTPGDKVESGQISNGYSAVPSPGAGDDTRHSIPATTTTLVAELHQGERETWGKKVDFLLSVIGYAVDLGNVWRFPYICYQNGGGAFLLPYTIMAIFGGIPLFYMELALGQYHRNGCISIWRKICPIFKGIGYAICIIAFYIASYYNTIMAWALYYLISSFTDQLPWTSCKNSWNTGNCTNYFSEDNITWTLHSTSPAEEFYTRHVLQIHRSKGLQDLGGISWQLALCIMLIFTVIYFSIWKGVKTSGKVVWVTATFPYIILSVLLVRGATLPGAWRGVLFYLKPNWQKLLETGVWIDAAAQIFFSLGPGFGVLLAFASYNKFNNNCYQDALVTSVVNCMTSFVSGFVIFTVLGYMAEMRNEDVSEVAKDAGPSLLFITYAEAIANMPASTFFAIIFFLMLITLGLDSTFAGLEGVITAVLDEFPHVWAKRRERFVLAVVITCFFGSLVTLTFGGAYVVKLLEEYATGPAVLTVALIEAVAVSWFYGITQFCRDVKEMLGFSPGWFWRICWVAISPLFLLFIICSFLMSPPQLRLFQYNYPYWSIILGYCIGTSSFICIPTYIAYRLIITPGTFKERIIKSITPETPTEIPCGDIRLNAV
Data set [10] in a line: Cmax in Sprague-Dawley rat at 20 mg/kg, po. Conditions: in vivo. Set-up: dose 20 mg/kg, route oral. It is filed as ADME, organism-based. The procedure, abridged: as §1
Data set [11] in a line: Kinetic solubility of the compound in PBS at pH 7.4 measured after 2 hrs. It is filed as physicochemical. Conditions: buffer, pH 7.4, 2 h.
For data set [12], the system named is Rattus norvegicus. The data set is described as follows: Potentiation of WAY163909-induced neurobiological activity in Sprague-Dawley rat assessed as increase in number of rat choosing WAY163909 associated lever at 2 mg/kg, ip treated 15 mins prior to WAY163909 addition and measured after 15 mins in presence of 5HT2CR antagonist SB242084 by drug discrimination test (reference value: 53%). The data set is classed as functional. The method, boiled down: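 Two-lever FR20 drug discrimination in male Sprague-Dawley rats (n = 13) trained on WAY163909 0.75 mg/kg ip versus saline. SB242084 (0.5 mg/kg ip) given 15 min before WAY163909. Test compound (2 mg/kg ip) given 15 min before WAY163909 (0.5 mg/kg ip). Rats placed in chambers 15 min after WAY163909. Read-out is the percentage of rats choosing the WAY163909 lever.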

Data set [13] has as its target 5-HT2A receptor (Homo sapiens, UniProt P28223). As to the kind of experiment: Displacement of [3H]-ketanserin from 5HT2A (unknown origin) at 10 uM incubated for 90 mins under dark condition by scintillation counting analysis relative to control. The conditions noted are these: probe [3H]-ketanserin.
Data set [14] addresses Sodium-dependent noradrenaline transporter (Homo sapiens, UniProt P23975). As to the kind of experiment: Displacement of [3H]-nisoxetine from human NET stably expressed in HEK cell membranes incubated for 90 mins under dark condition by scintillation counting analysis. The method, boiled down: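 Radioligand competition isotherms for human NET; IC50 from non-linear regression, converted to Ki via the Cheng-Prusoff equation; Ki averaged over repeated experiments.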

A short description of data set [15]: Half life in Sprague-Dawley rat at 20 mg/kg, po. The data set is classed as ADME, organism-based. Conditions: in vivo. The method, boiled down: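 Male Sprague-Dawley rats (200–250 g, n = 3/group) dosed orally at 20 mg/kg in 10% DMSO:90% HP-β-CD. Retro-orbital blood sampled at 0.25, 0.5, 1, 2, 4, 8 and 24 h post-dose; plasma analysed externally. Noncompartmental analysis: λ from least-squares terminal log-linear slope, t1/2 = 0.693/λ; mean ± SEM.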

Sequence of 5-hydroxytryptamine receptor 1B (Homo sapiens) (P28222 whole entry): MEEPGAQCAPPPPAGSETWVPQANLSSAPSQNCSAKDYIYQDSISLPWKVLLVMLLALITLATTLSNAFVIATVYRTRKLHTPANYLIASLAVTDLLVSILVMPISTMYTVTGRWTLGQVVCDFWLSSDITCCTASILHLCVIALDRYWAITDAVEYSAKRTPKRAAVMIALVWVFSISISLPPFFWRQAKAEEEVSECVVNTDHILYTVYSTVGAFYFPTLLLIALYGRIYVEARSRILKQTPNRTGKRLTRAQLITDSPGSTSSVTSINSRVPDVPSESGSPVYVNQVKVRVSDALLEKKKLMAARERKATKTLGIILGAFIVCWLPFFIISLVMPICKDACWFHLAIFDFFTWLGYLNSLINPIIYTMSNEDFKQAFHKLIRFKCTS
Sequence of 5-HT2A receptor (P28223 whole entry): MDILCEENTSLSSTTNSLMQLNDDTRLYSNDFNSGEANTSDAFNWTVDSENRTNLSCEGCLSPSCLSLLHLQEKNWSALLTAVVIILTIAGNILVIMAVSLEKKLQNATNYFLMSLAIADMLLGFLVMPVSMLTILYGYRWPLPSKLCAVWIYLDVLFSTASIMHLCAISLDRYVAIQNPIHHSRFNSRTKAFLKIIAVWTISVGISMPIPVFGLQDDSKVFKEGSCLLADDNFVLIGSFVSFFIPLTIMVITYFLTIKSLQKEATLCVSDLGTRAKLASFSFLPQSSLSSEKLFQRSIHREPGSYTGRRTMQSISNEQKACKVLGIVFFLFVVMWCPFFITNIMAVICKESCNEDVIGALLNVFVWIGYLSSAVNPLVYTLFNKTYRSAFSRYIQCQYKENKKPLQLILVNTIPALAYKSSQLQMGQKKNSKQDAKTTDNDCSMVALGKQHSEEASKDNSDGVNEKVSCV
Sequence of Sodium-dependent noradrenaline transporter (P23975 whole entry): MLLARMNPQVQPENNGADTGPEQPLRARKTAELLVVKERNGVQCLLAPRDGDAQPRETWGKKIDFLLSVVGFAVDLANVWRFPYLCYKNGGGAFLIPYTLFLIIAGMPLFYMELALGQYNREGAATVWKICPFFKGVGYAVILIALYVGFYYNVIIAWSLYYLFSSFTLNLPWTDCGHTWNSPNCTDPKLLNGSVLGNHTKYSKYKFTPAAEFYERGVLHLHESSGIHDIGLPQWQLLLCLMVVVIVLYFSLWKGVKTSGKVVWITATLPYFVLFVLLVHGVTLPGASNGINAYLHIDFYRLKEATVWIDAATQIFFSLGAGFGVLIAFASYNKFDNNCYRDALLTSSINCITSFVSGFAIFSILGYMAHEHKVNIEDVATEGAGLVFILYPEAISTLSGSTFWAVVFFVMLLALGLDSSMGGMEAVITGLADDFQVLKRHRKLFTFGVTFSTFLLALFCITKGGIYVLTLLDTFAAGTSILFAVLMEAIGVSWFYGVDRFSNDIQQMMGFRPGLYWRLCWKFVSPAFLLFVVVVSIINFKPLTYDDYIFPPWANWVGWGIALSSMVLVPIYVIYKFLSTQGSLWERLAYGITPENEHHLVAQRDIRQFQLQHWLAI

For the compound `O=C(NC[C@H](O)CO)[C@@H]1C[C@H](c2ccccc2)CCN1` (mixture of isomers), the BPR in data set [1] worked out at 0.11. In addition, the inhibition was 13.4% in data set [2]; 2.2% in [3]; -7.7% in data set [4]; 12.3% in data set [7]; -1.8% in [8]; 47.5% in data set [9]. Further, the Vdss in [5] turned out to be 5.4 L/kg. In [6], the AUC is 2244.7 ng·h/mL. The compound further displayed a Cmax in data set [10] of 411.3 ng/mL. Besides, the Kinetic_solubility in data set [11] is > 100 µM. Besides, in data set [12], the Activity was determined as 0%. Also, the inhibition at 1.5 h, 10 µM in data set [13] was -4.3%. The compound also yielded a Ki in data set [14] of 2500 nM. The same compound had a t1/2 in data set [15] of 4.4 h.
